Screening results (PubChem BioAssay)
MrgX1 allo act: allosterically activates human MrgX1 receptor signaling; Q96LB2; MrgX1-HEK293, Fluo-4 calcium flux, FDSS; hits give high values; B-score at 10 µM; actives 0.63% (n = 310,000); AID 588675;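 active means plate-corrected calcium response at least 3 library SD above typical, normal starting fluorescence, not activating the receptor alone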;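 further: compound read alongside a low EC10 to EC30 dose of BAM8-22 agonist; peak minus trough fluorescence over baseline measured at the second addition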
RGS4 pot: RGS4 potentiation or activation; HEK293 M3R/inducible RGS4, carbachol calcium flux Fluo4; hits give low values; actives 0.92% (n = 310,000); B-score at 10 µM;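 active means B-score of the integrated calcium signal more than 4 SD below the library mean, with starting fluorescence not abnormally high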;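 further: negative B-score means reduced calcium response which marks RGS4 activation or potentiation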
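Material: Inducible-RGS4 HEK293 cells carrying M3 receptor; also added: carbachol at ECmax as muscarinic agonist stimulus; incubation: compound preincubation 20 min at room temperature before agonist; signal: Fluo4-AM (2 µM) calcium-flux fluorescence, kinetic read; measure: integrated calcium ratio converted to B score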
MrgX1 antagonist: human MrgX1 receptor antagonism, primary screen; B-score at 10 µM; Q96LB2; actives 1.3% (n = 310,000); AID 588676; MRGX1-HEK293 calcium flux, Fluo-4, BAM8-22 antagonism; hits give low values;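 active means calcium-response B-score plate-corrected more than 3 library SD below zero, starting fluorescence within 5 deviations, no agonist response on first addition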;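 further: peak minus trough fluorescence over baseline after final BAM8-22 challenge near maximal dose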
RGS4 inh: human RGS4 inhibition. P49798. HEK293 M3R/RGS4 inducible, Fluo-4 calcium flux; hits give high values; triggered by carbachol at its EC20. actives 0.45% (n = 310,000). B-score at 10 µM. AID 463165;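 active means B-score, a plate-corrected calcium signal, over three deviations above library mean, with baseline fluorescence within five deviations of library mean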;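 further: RGS4 expression induced by doxycycline in cells with stable M3 receptor; B-score is computed from the integrated fluorescence ratio over baseline after carbachol; higher B-score means a larger calcium signal and so more RGS4 inhibition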
MrgX1 agonist: agonists of human MrgX1 receptor; B-score at 10 µM; MrgX1-HEK293 cells, Fluo-4 calcium fluorescence, agonist mode; hits give high values; actives 0.44% (n = 310,000);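 active means calcium response B-score plate-corrected fluorescence ratio at least 3 library SD, with starting fluorescence B-score inside 5 SD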
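Material: MrgX1-expressing HEK293 cells; input: 15,000 cells per well; doses: test compound given as first of three sequential additions; schedule: overnight plating before 1 h dye loading; technique: Fluo-4 NW calcium-flux fluorescence, kinetic read; evaluation: baseline-normalised fluorescence change ratio, B-scored; control set: plate-wise positive and negative controls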
Cl transport mod: modulators of human KCC2 chloride dependent transport; KCC2 cells, thallium flux FluoZin-2 fluorescence; actives 2.2% (n = 190,000); AID 1456; B-score of Tl+ flux slope (higher = more flux/activation; lower = inhibition) at 10 µM;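 active means thallium flux slope and its plate-corrected score both differing from the plate sample mean at a set confidence after two filtering rounds, in either direction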;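 further: slope of fluorescence scaled to starting intensity during 10 to 20 s after thallium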
KCC2 sec1: confirmation of human KCC2 transport modulators. normalised thallium flux (F/F0 slope) at 10 µM. shares compounds with Cl transport mod. AID 1713. actives 15% (n = 3,700). HEK293-KCC2, thallium flux, FluoZin2 fluorescence; hits give high values;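 active means thallium flux slope above the same plate's solvent-only control mean plus 3 SD; inconclusive means the two replicate wells disagree; inactive means no significant difference from solvent-only control wells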
KCC2 bumet counter: bumetanide-insensitive thallium flux in KCC2 cells with ouabain, counter-screen | shares compounds with Cl transport mod | HEK293-KCC2 + bumetanide/ouabain, thallium flux FluoZin2; hits give high values | normalized thallium flux at 10 µM | actives 49% (n = 3,700);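 active means thallium entry rate above the same plate's blocked-transporter control wells by more than 3 SD; inconclusive means the two repeat wells disagree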;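 further: raw slope of fluorescence over initial fluorescence between 10 and 20 s after thallium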
KCC2 sec2: KCC2 (human) modulation, second secondary assay | normalized thallium flux at 10 µM | AID 1715 | shares compounds with Cl transport mod | HEK293-KCC2, thallium flux FluoZin2 fluorescence; actives lie on both sides; F/F0 rise rate, 10–20 s post-thallium | actives 23% (n = 3,700);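 active means thallium flux slope more than 3 SD above or below the plate's solvent-only control mean, mostly below; inconclusive means the two repeat wells disagreed; inactive means no significant shift from solvent-only controls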
HEK counter1: acts in parental HEK cells, KCC2 counter-screen; actives 46% (n = 3,700); shares compounds with Cl transport mod; thallium flux rate (normalised fluorescence) at 10 µM; HEK293 parental cells, thallium flux FluoZin2, ouabain; baseline-ratio fluorescence slope, 10–20 s after thallium;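 active means thallium flux rate significantly above the same plate's solvent-only control wells, beyond their mean plus 3 SD; inconclusive means the two replicate wells gave conflicting results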
KCC2 retest ouab: modulates human KCC2 on retest with ouabain | shares compounds with Cl transport mod | HEK293-KCC2, thallium flux FluoZin2 fluorescence; bidirectional: low = inhibitor, high = activator | raw Tl+ flux slope (below DMSO = inhibition, above = activation) at 10 µM | actives 48% (n = 3,700) | AID 1717;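 active means thallium flux slope beyond 3 SD from same-plate DMSO control mean in most replicates, usually higher, sometimes lower; inconclusive means repeat tests gave conflicting results; inactive means no significant difference from controls in most replicates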;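 further: slope of initial-normalized fluorescence between seconds 10 and 20 after thallium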
HEK293 Tl flux2: counter-screen for KCC2 modulators: effect in parental HEK293 cells. shares compounds with Cl transport mod. thallium flux FluoZin-2 fluorescence slope. thallium flux slope at 10 µM. actives 33% (n = 3,700). AID 1718;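 active means thallium flux slope above the same plate's solvent-control mean plus 3 SD in both duplicate wells; inconclusive means duplicate wells that disagreed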;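 further: run without ouabain in cells lacking the KCC2 cotransporter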
Hits are given with their value. Sampled rows, rich in hits. Any-hit rate of the full collection: about 4.7%.

How did O=c1cc(-c2ccccc2)c2ccc(O)c(CN3CCCCC3)c2o1 do in these assays?
MrgX1 allo act: inactive; RGS4 pot: inactive; MrgX1 antagonist: inactive; RGS4 inh: inactive; MrgX1 agonist: inactive; Cl transport mod: inactive

How did COc1ccc(OC)c(CN2CCN(Cc3cc(=O)oc4cc(O)ccc34)CC2)c1 do in these assays?
MrgX1 allo act: inactive; RGS4 pot: inactive; MrgX1 antagonist: inactive; RGS4 inh: inactive; MrgX1 agonist: inactive

How did Nn1c(Cc2ccccc2F)nnc1SCCOc1ccc(Cl)cc1 do in these assays?
MrgX1 allo act: inactive; RGS4 pot: inactive; MrgX1 antagonist: inactive; RGS4 inh: inactive; MrgX1 agonist: inactive; Cl transport mod: inactive

How did O=C(CSc1nccc(=O)[nH]1)N1CCc2ccccc2C1 do in these assays?
MrgX1 allo act: inactive; RGS4 pot: inactive; MrgX1 antagonist: inactive; RGS4 inh: inactive; MrgX1 agonist: inactive; Cl transport mod: -4.9; KCC2 sec1: inactive; KCC2 bumet counter: inactive; KCC2 sec2: 0.023; HEK counter1: inactive; KCC2 retest ouab: 0.015; HEK293 Tl flux2: inactive

What do the screens show for `Cc1cccc(C)c1NC(=S)N=Nc1c(O)n(C)c2ccc(S(=O)(=O)N3CCOCC3)cc12`?
MrgX1 allo act: inactive; RGS4 pot: inactive; MrgX1 antagonist: inactive; RGS4 inh: inactive; MrgX1 agonist: inactive; Cl transport mod: 4.38; KCC2 sec1: inactive; KCC2 bumet counter: 0.0272; KCC2 sec2: inactive; HEK counter1: 0.012; KCC2 retest ouab: inactive; HEK293 Tl flux2: 0.0118

How did COc1cc2c(cc1OC)C(C(=O)NC(C)c1ccccc1)CC(=O)N2 (configuration not stated) do in these assays?
MrgX1 allo act: inactive; RGS4 pot: inactive; MrgX1 antagonist: inactive; RGS4 inh: inactive; MrgX1 agonist: inactive

What do the screens show for `COc1cc(/C=C/C(=O)O)ccc1O`?
MrgX1 allo act: inactive; RGS4 pot: inactive; MrgX1 antagonist: inactive; RGS4 inh: inactive; MrgX1 agonist: inactive

How did COc1cccc(CNC(=O)CCC2CCCN(C(=O)c3ccc(C)nc3)C2)c1 (configuration not stated) do in these assays?
MrgX1 allo act: inactive; RGS4 pot: inactive; MrgX1 antagonist: inactive; RGS4 inh: inactive; MrgX1 agonist: inactive; Cl transport mod: inactive

What do the screens show for `CC(Sc1nc2cc([N+](=O)[O-])ccc2n1-c1ccc(F)cc1)C(=O)NCc1ccc2c(c1)OCO2` (configuration not stated)?
MrgX1 allo act: inactive; RGS4 pot: inactive; MrgX1 antagonist: inactive; RGS4 inh: inactive; MrgX1 agonist: inactive; Cl transport mod: 9.95; KCC2 sec1: inactive; KCC2 bumet counter: 0.0146; KCC2 sec2: inactive; HEK counter1: 0.013; KCC2 retest ouab: inactive; HEK293 Tl flux2: 0.0123

What do the screens show for `CCCc1cc(-c2n[nH]c(=S)n2CC)cs1`?
MrgX1 allo act: inactive; RGS4 pot: inactive; MrgX1 antagonist: inactive; RGS4 inh: inactive; MrgX1 agonist: inactive; KCC2 sec1: 0.013; KCC2 bumet counter: 0.02; KCC2 sec2: inactive; HEK counter1: 0.014; KCC2 retest ouab: inactive; HEK293 Tl flux2: 0.012

How did S=c1[nH]cc(Cc2ccccc2)s1 do in these assays?
MrgX1 allo act: inactive; RGS4 pot: inactive; MrgX1 antagonist: inactive; RGS4 inh: inactive; MrgX1 agonist: inactive; Cl transport mod: 40; KCC2 sec1: 0.026; KCC2 bumet counter: 0.12; KCC2 sec2: inactive; HEK counter1: 0.035; KCC2 retest ouab: 0.068; HEK293 Tl flux2: 0.021

How did Cc1ccc2c(c1)C(c1ccc(O)cc1)(c1ccc(O)cc1)C(=O)N2C do in these assays?
MrgX1 allo act: inactive; RGS4 pot: inactive; MrgX1 antagonist: inactive; RGS4 inh: inactive; MrgX1 agonist: inactive; Cl transport mod: 3.7; KCC2 sec1: inactive; KCC2 bumet counter: inactive; KCC2 sec2: inactive; HEK counter1: inactive; KCC2 retest ouab: inactive; HEK293 Tl flux2: inconclusive

What do the screens show for `COc1ccccc1C(=O)OCC(=O)Nc1ccc(OC(F)F)cc1`?
MrgX1 allo act: inactive; RGS4 pot: inactive; MrgX1 antagonist: inactive; RGS4 inh: inactive; MrgX1 agonist: inactive

What do the screens show for `CC(C)N1CCc2c(sc(NC(=O)CN3C(=O)c4ccccc4C3=O)c2C(N)=O)C1`?
MrgX1 allo act: inactive; RGS4 pot: inactive; MrgX1 antagonist: inactive; RGS4 inh: inactive; MrgX1 agonist: inactive; Cl transport mod: inactive

What do the screens show for `C=CCN(C(=O)CSC1=NC(=O)CN1C(C)=O)c1nc(C)c(-c2ccccc2)s1`?
MrgX1 allo act: inactive; RGS4 pot: inactive; MrgX1 antagonist: inactive; RGS4 inh: inactive; MrgX1 agonist: inactive; Cl transport mod: 10; KCC2 sec1: inactive; KCC2 bumet counter: 0.023; KCC2 sec2: inactive; HEK counter1: 0.022; KCC2 retest ouab: 0.03; HEK293 Tl flux2: 0.019

How did O=C(N/N=C/c1ccccn1)c1cc(-c2ccccc2)nc2ccccc12 do in these assays?
MrgX1 allo act: inactive; RGS4 pot: inactive; MrgX1 antagonist: inactive; RGS4 inh: inactive; MrgX1 agonist: inactive; Cl transport mod: 12; KCC2 sec1: inactive; KCC2 bumet counter: 0.023; KCC2 sec2: inactive; HEK counter1: 0.01; KCC2 retest ouab: inconclusive; HEK293 Tl flux2: inactive

What do the screens show for `CNC(=S)N/N=C(\C)c1cccc(C(F)(F)F)c1`?
MrgX1 allo act: inactive; RGS4 pot: inactive; MrgX1 antagonist: inactive; RGS4 inh: inactive; MrgX1 agonist: inactive; Cl transport mod: 4.23; KCC2 sec1: inconclusive; KCC2 bumet counter: 0.0328; KCC2 sec2: inactive; HEK counter1: 0.0127; KCC2 retest ouab: inconclusive; HEK293 Tl flux2: 0.012

Results for O=C(NCC1CCCO1)/C(=C/c1ccccc1F)NC(=O)c1ccccc1 (configuration not stated) ?
MrgX1 allo act: inactive; RGS4 pot: inactive; MrgX1 antagonist: inactive; RGS4 inh: inactive; MrgX1 agonist: inactive
